pEC50, pIC50: −log10 of the molar value.
Columns and labels:
MCF7 = test: Cytotoxicity against human MCF7 cells assessed as reduction in cell viability incubated for 72 hrs by alamar blue assay; type: functional, cell-based; conditions: MCF7, 72 h
Outline: (§1)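 Cells seeded in 384-well plates and dosed 24 h after plating, in quadruplicate. Viability was read by alamarBlue fluorescence at 72 h. IC50 came from nonlinear regression as the mean of 4 replicates. Growth media carried 10% FBS and 1% pen/strep: UCH1/UCH2 in 4:1 IMDM:RPMI-1640 in gel-coated flasks; A431, PANC1 and WS1 in DMEM; DU145 and MCF7 in MEM; 5637 in RPMI-1640.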

5637 = test: Cytotoxicity against human 5637 cells assessed as reduction in cell viability incubated for 72 hrs by alamar blue assay; type: functional, cell-based; conditions: Homo sapiens, 5637, 72 h; outline: as §1
DU-145 = test: Cytotoxicity against human DU-145 cells assessed as reduction in cell viability incubated for 72 hrs by alamar blue assay; type: functional, cell-based; conditions: DU-145, 72 h; outline: as §1
PANC-1 = test: Cytotoxicity against human PANC1 cells assessed as reduction in cell viability incubated for 72 hrs by alamar blue assay; type: functional, cell-based; conditions: PANC-1, 72 h; outline: as §1
[1] = Cytotoxicity against human UCH1 cells assessed as reduction in cell viability incubated for 72 hrs by alamar blue assay; type: functional, cell-based; conditions: UCH1, 72 h; outline: as §1
[2] = Cytotoxicity against human UCH2 cells assessed as reduction in cell viability incubated for 72 hrs by alamar blue assay; type: functional, cell-based; conditions: UCH2, 72 h; outline: as §1
A-431 = test: Cytotoxicity against human A-431 cells assessed as reduction in cell viability incubated for 72 hrs by alamar blue assay; type: functional, cell-based; conditions: A-431, 72 h; outline: as §1
[3] = Cytotoxicity against human WS1 cells assessed as reduction in cell viability incubated for 72 hrs by alamar blue assay; type: cell-based; conditions: WS1, 72 h; outline: as §1
[4] = tested on: Feline immunodeficiency virus; test: Antiviral activity against Feline immunodeficiency virus; type: functional, organism-based

Row | Compound | pIC50 (MCF7) | pIC50 5637 | pIC50 (DU-145) | pIC50 (PANC-1) | pIC50 [1] | pIC50 [2] | pIC50 (A-431) | pIC50 [3] | pEC50 [4]
1 | Clc1nss/c1=N\c1ccc(Br)cc1 | 4.96 | 4.44 | 4.32 | 4.46 | 4.37 | 4.29 | < 4.00 | < 4.00 | –
2 | Clc1nss/c1=N\c1nccs1 | 4.35 | 4.82 | 5.09 | 4.62 | 5.00 | 4.66 | 4.77 | 4.62 | –
3 | Cc1cc(/N=c2\ssnc2Cl)n[nH]1 | 4.74 | 4.70 | 4.85 | 4.57 | 4.48 | 4.74 | 4.16 | 4.40 | –
4 | CCOC(=O)c1c2nssc-2c(Cl)c1Cl | – | – | – | – | – | – | – | – | 6.51
5 | CCOC(=O)c1c2n[se]sc-2c(Cl)c1Cl | – | – | – | – | – | – | – | – | 7.09
6 | Cc1nn(C)c2c1SSC(C#N)=N2 | < 4.00 | 4.09 | 4.40 | < 4.00 | < 4.00 | < 4.00 | < 4.00 | < 4.00 | –
7 | N#Cc1cc(Br)ccc1/N=c1\ssnc1N1CCN(CCCl)CC1 | 5.39 | 5.10 | 4.82 | 4.74 | 4.49 | 4.64 | < 4.00 | < 4.00 | –
8 | Clc1nss/c1=N\c1cccc(Br)c1 | 5.17 | 4.28 | 4.57 | 4.42 | 4.40 | 4.23 | < 4.00 | 4.03 | –
9 | N#CC1=Nc2c(c(-c3ccccc3)nn2-c2ccccc2)SS1 | 4.44 | 4.85 | 4.80 | 4.12 | 4.26 | 4.17 | 4.14 | < 4.00 | –
10 | CSc1ccc(/N=c2\ssnc2Cl)cc1 | 4.44 | 4.47 | 4.85 | 4.07 | 4.42 | 4.43 | 4.29 | 4.18 | –
11 | N#CSCCN1CCN(c2nssc2=O)CC1 | 5.27 | 4.41 | 5.48 | 4.96 | 4.92 | 4.85 | 4.60 | 4.77 | –
12 | O=C(OCCN1CCN(c2nss/c2=N\c2ccccc2)CC1)c1ccccc1 | 4.77 | 4.89 | 4.52 | 4.22 | 4.64 | 4.47 | 4.44 | 4.42 | –
13 | Cc1cc(OC(F)(F)F)ccc1/N=c1\ssnc1Cl | 4.37 | 4.33 | 4.74 | 4.12 | 4.24 | 4.06 | < 4.00 | < 4.00 | –
14 | c1ccc(/N=c2\ssnc2N2CCN(CCNc3ccccc3)CC2)cc1 | 5.00 | 4.74 | 4.26 | 4.17 | 4.60 | 4.68 | 4.06 | 4.26 | –
15 | O=S(=O)(Nc1nccs1)c1ccc(/N=c2\ssnc2Cl)cc1 | 4.31 | 4.57 | 4.04 | 4.01 | 4.52 | 4.44 | < 4.00 | < 4.00 | –
16 | Clc1nss/c1=N\c1cc(-c2ccccc2)n[nH]1 | 5.03 | 4.80 | 4.96 | 4.64 | 4.23 | 4.42 | < 4.00 | < 4.00 | –
17 | O=C1c2ccccc2C(=O)N1CCN1CCN(c2nssc2=S)CC1 | 4.29 | 4.60 | 4.64 | 4.14 | 4.34 | < 4.00 | < 4.00 | < 4.00 | –
18 | Cc1cc(/N=c2\ssnc2Cl)n(Cc2ccccc2)n1 | 4.74 | 5.68 | 5.00 | 4.59 | 4.48 | 4.52 | 4.57 | 4.82 | –

— ChEMBL document CHEMBL4819119, “Design and evaluation of 1,2,3-dithiazoles and fused 1,2,4-dithiazines as anti-cancer agents” (Bioorg Med Chem Lett, 2021)
